Compounds with a hit are over-represented: about 3.2% of the library has one in this group of screens.
JMJD2C inh – inhibitors of GASC-1 histone demethylase, primary screen, biochemical, fluorescence, DELFIA europium | Lysine-specific demethylase 4C (Homo sapiens), Q9H3R0 | GST-JMJD2C(1-420) H3K9me3 demethylation | inhibition, % at 2.35 µM | hit rate 0.069% among 330,000;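 active means more than half of a compound's replicate wells show inhibition beyond 50%, single wells judged on their own value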;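 further: signal counts dimethyl H3K9 product captured on neutravidin plate; 0% = median of DMSO wells and 100% = 0.3 times that DMSO median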
NR2E3 ag-1 – inhibitors of NR2E3-RetCOR corepressor binding, primary screen, NR2E3 agonist project, biochemical, TR-FRET, GST-NR2E3, biotin-RetCOR; Photoreceptor-specific nuclear receptor (Homo sapiens), Q9Y5X4; 1536-well; inhibition of corepressor binding, % at 4.78 µM; hit rate 0.12% among 320,000; AID 2300, 2010;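 active means percent inhibition above the cutoff of mean plus 3 SD of all tested compounds, set per screening campaign, cut at about 20% in these data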;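 further: 0% = DMSO wells and 100% = biotin wells as full block of FRET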
Target sequence (Q9Y5X4 whole entry, looked up): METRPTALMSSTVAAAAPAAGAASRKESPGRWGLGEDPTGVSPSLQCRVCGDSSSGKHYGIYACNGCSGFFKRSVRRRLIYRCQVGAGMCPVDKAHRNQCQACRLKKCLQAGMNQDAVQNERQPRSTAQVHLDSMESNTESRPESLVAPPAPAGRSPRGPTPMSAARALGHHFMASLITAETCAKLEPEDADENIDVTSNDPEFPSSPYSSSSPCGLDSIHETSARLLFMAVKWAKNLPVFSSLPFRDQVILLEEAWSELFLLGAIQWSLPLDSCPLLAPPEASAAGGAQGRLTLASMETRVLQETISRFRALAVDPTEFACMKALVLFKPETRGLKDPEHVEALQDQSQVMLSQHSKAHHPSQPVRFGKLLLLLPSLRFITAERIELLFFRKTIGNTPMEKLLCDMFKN
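System: GST-tagged NR2E3 plus biotinylated RetCOR corepressor; Buffer or medium: pH 7.5 Tris-based buffer; Probe or stimulus: RetCOR corepressor, biotinylated, 7 nM; Doses: compound at 4.8 µM, single dose; Schedule: 5 h incubation at 4 °C; Technique: time-resolved FRET; Evaluation: percent inhibition of TR-FRET ratio; Replication: one well per compound, singlicate testing.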
SMARCA2 activ – SMARCA2 (BRM) function activators, primary screen, cell-based, luminescence, high throughput | activation, % at 9.1 µM | MG213 cells, MMTV-luciferase reporter, dexamethasone, overnight | AID 652017, 2013 | hit rate 1% among 370,000; in the data active means activation above about 7.8%;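 further: 0% = vehicle wells and 100% = reference activator wells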
NR2E3 ag-2 – NR2E3 agonists in two-hybrid cells, primary screen, cell-based, luminescence, CHO-S, Gal4-NCOR/VP16-NR2E3 | hit rate 0.35% among 360,000 | inhibition of corepressor binding, % at 3.98 µM | AID 602229, 2012 | luciferase | Photoreceptor-specific nuclear receptor (Homo sapiens), Q9Y5X4;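 active means inhibition above the mean of all tested compounds plus 3 SD, cut at about 70% in these data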;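 further: 0% = DMSO with NR2E3 transfected cells and 100% = cells lacking NR2E3 construct; higher means lower luciferase signal from less NR2E3 corepressor binding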
DAX1 inh-1 – DAX1 (NR0B1) inhibitors on StAR promoter, primary screen, cell-based, luminescence, SF-1 (NR5A1), full-length DAX-1; HEK293T StAR-luciferase reporter, SF-1/DAX-1 repression relief; hit rate 1.1% among 370,000; inhibition, % at 6.8 µM;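 active means inhibition above the mean over all tested compounds plus 3 SD, cut at about 3.6% in these data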;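 further: 0% = DAX-1 cells with DMSO and 100% = cells lacking DAX-1 with DMSO; higher inhibition means more luminescence from relief of DAX-1 repression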
DAX1 inh-2 – DAX1 (NR0B1) inhibitors, primary screen, cell-based, HEK293, Gal4-DAX1, luciferase luminescence | HEK293 Gal4-DAX1 luciferase reporter | inhibition, % at 6.75 µM | hit rate 0.99% among 340,000 | AID 504766, 2011;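 active means inhibition above the mean over all tested compounds plus 3 SD, cut at about 4.2% in these data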;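 further: 0% = DAX1-transfected cells with DMSO and 100% = empty-vector control cells with DMSO; inhibition shows as a rise in luminescence from relieved DAX1 repression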
Target sequence (P51843 207-470 limits assumed): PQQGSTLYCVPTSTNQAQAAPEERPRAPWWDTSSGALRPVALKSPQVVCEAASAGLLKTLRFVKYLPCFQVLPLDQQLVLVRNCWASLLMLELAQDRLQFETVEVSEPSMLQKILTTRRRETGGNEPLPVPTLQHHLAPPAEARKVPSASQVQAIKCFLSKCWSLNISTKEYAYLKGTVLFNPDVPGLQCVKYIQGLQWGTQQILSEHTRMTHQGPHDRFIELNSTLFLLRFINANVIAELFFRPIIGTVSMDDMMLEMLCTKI
Starred values were filed as active, the others as inactive; . = no result given.

SMILES	JMJD2C inh	NR2E3 ag-1	SMARCA2 activ	NR2E3 ag-2	DAX1 inh-1	DAX1 inh-2
N=c1sccn1CC(=O)Nc1ccc(Cl)cc1[N+](=O)[O-]	2	-3	-5	-30	-1	4.4*
Cc1cc2nc3ccc(N(C)C)cc3nc2cc1N	-1	-24	7	-143	4.4*	3
COc1ccc(CNc2ccccc2)cc1Br	2	1	-2	-22	-1	1
COC(=O)C1CN(Cc2ccc(C)cc2)CCS(=O)(=O)N1Cc1cn(Cc2ccc(C)cc2)nn1 (stereo not drawn)	.	.	-6	.	0	.
Cc1cccc(NC(=O)NCCCN2CCN(c3ccc(F)cc3)CC2)c1	.	.	4	.	-1	.
CCOC(=O)[C@]12CCCCC/C=C\1N(CCc1ccc(Cl)cc1)C(=O)[C@H]2CC(=O)N1CCSCC1	.	.	-3	.	-2	.
O=c1c(OC2OC(CO)C(O)C(O)C2OC2OC(CO)C(O)C(O)C2O)c(-c2ccc(O)cc2)oc2cc(O)cc(O)c12 (stereo not drawn)	.	3	1	-3	0	4.6*
CCCc1nnc(NC(=O)c2cccc(OC)c2)s1	1	0	2	-105	4.0*	3
CCOC(=O)CC[C@@H]1CC[C@]2(CCCN(C(=O)C3CCCCC3)C2)O1	.	.	-3	.	0	.
CC1(c2nnnn2C2CCCCC2)CCCC(=O)N1CCc1ccc(O)cc1 (stereo not drawn)	.	.	-4	.	1	.
CCCCNS(=O)(=O)CC1NCc2cc(F)ccc21 (stereo not drawn)	.	.	2	.	1	.
COC(=O)c1cc(-c2cc3ccccc3o2)c(=O)n2c1CCC2	.	.	-2	.	0	.
CN(/N=C/c1ccncc1)c1cnc2ccccc2n1	11	2	0	-134	4.4*	1
CCCCNC(=O)Cn1cnc([N+](=O)[O-])n1	11	2	2	-9	-1	4.8*
Cc1ccccc1Cn1cc(COC(=O)N2CCOCC2)nn1	.	.	1	.	1	.
CN(C)CCCN=Cc1c(-c2ccccc2)[nH]n(-c2nc3ccccc3s2)c1=O	3	2	-3	-31	0	0
O=C(NC1CC(=O)c2sccc21)c1ccc(Cl)cc1Cl (stereo not drawn)	-5	0	8	-71	3.7*	1
S=c1nc(C2COc3ccccc3O2)[nH][nH]1 (stereo not drawn)	8	-2	0	-64	0	-1
CCn1c(SCC(=O)Nc2ccc3c(c2)OCO3)nnc1C1CC1	-2	3	-2	-19	0	4.9*
COc1ccc(OC)c(S(=O)(=O)Nc2ccc(C(=O)Nc3cc(C)on3)cc2)c1	.	.	-3	.	-1	.
Cc1cccc([N+](=O)[O-])c1NC(=O)COC(=O)C1CCCO1 (stereo not drawn)	-1	4	-3	0	1	0
N/C(=N\OC(=O)c1cccc(Br)c1)c1ccccc1	1	0	4	-31	2	2
O=C(O)c1cccc(Cn2c(Cl)c(/C=N/NC(=O)c3ccc(O)cc3)sc2=O)c1	-1	-1	-6	-30	0	4.6*
Cc1noc(C)c1C(=O)Nc1sccc1C(N)=O	5	.	7.9*	14	-2	1
O=c1cc(-c2ccccc2)c2ccc(O)cc2o1	-29	2	-1	-12	0	1
SMILES	JMJD2C inh	NR2E3 ag-1	SMARCA2 activ	NR2E3 ag-2	DAX1 inh-1	DAX1 inh-2
O=C(OCc1cn(Cc2ccccc2)nn1)N1CCOCC1	.	.	2	.	0	.
Cc1nc2ccccc2nc(C)c1=NO	-8	0	4	-124	4.1*	4
CCOc1ccc(NC(=O)c2cc(Cl)nc3ccccc23)cc1	1	3	-2	1	0	4.3*
Cc1cc(NC(=O)C(=O)NCc2cccc(Cl)c2)no1	1	0	-5	19	0	5.5*
Cc1ccccc1CNC(=O)Nc1ccc(Cl)cc1	8	-6	7	-50	0	5.5*
COc1ccccc1N/N=C1\COC(C)(C)CC1=O	2	-1	3	-34	0	4.8*
CC(=O)Nc1ccc(N=Nc2ccccc2)cc1	-3	-3	3	-93	4.2*	2
Cc1ccc(NC(=S)NCCC(c2ccccc2)c2ccccc2)c(C)c1	-5	-2	-4	36	0	0
Cc1cccn2c(NC(=O)c3cccs3)c(-c3ccccc3)nc12	-49	1	7.9*	4	0	-2
COc1ccccc1NC(=O)c1ccc2c(=O)n3c(nc2c1)CCC3	.	.	-1	-16	0	0
Nn1nnc2ccccc21	6	3	-2	-92	1	2
COC(=O)c1ccc(Oc2ccc3nnc(C)n3n2)cc1	17	-2	0	13	0	0
CC1CCCC(C)N1S(=O)(=O)c1ccc(Cl)cc1 (stereo not drawn)	-27	5	3	6	0	4.7*
C=CCN1C(=O)[C@@H](CC(=O)NCCCC)[C@]2(C(=O)OCC)CCCCC/C=C/12	.	.	-1	.	0	.
CCOC(=O)[C@@]12CCCC=C1N(CCc1ccc(Cl)cc1)C(=O)[C@H]2CC(=O)NCc1ccc(OC)c(OC)c1	.	.	-4	.	-2	.
N=c1c2c(-c3ccccc3)c(-c3ccccc3)n(CCc3ccccc3)c2ncn1C1CCC(O)CC1 (stereo not drawn)	.	.	2	.	-2	.
C[C@@H]1O[C@@H](OC[C@H]2O[C@@H](Oc3cc(O)c4c(=O)cc(-c5ccc(O)c(O)c5)oc4c3)[C@H](O)[C@@H](O)[C@@H]2O)[C@H](O)[C@H](O)[C@H]1O	100*	.	.	-16	.	1
CC(=O)c1ccc([C@H](O)[C@H](C)C(=O)N(C)c2ccccc2)cc1	.	.	-1	.	-1	.
N#Cc1ccccc1NC(=S)NC(=O)C1CCC1	0	.	-1	-13	0	4.3*
O=C(O)CCc1ccc(-c2ccccc2)n1CC(=O)O	5	1	1	-11	0	0
Cc1cccc(-n2ncc3c(NCCCO)ncnc32)c1	8	10	7.9*	-73	4	1
Cc1cccc(N/N=C2/COC(C)(C)CC2=O)c1	-12	-1	7.9*	-118	3	1
CSc1cccc(N2CC(C(=O)N(CC(C)C)c3c(N)n(Cc4ccccc4)c(=O)[nH]c3=O)CC2=O)c1 (stereo not drawn)	8	0	0	13	0	1
c1ccc(C2=NN(c3ccccc3)CC2)cc1	4	1	5	-19	2	4.3*
COc1cc2ccc(-c3ccc4ccccc4n3)cc2cc1OC	.	.	-3	-131	1	2
Cc1ccc(C(=O)OCC(=O)Nc2cc(C(C)(C)C)no2)c(C)c1	8	0	-2	12	3.6*	1

High-throughput results deposited in PubChem by several laboratories.
